Results: PMC7615941 (Cell, 2023)

Key:
[1] = target: C3aR with C-terminal SmBiT, in HEK-293 cells (human) (UniProt Q16581)
C5aR1 = assay: G-protein coupling and βarr recruitment, C5aR1; assay type: cell-based; details: Figure 7A
[2] = target: T1, mouse C5a receptor 1, FLAG-tagged, expressed in Sf9 for cryo-EM (mouse, UniProt P30993 2-351, alkylated with iodoacetamide); assay: cryo-EM structure
T1 sequence: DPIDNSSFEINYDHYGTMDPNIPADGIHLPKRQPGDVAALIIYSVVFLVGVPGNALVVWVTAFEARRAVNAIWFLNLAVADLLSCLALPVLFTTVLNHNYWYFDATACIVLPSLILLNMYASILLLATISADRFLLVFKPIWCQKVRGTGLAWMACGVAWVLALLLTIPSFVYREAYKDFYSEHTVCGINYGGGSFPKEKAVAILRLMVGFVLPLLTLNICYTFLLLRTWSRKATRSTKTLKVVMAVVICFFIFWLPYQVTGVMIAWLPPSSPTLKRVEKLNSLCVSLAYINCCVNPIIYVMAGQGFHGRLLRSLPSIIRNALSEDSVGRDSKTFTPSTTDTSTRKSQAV

[3] = target: T2, human C5a receptor 1, FLAG-tagged, expressed in Sf9 for cryo-EM (human, UniProt P21730 2-350, alkylated with iodoacetamide); assay: cryo-EM structure
T2 sequence: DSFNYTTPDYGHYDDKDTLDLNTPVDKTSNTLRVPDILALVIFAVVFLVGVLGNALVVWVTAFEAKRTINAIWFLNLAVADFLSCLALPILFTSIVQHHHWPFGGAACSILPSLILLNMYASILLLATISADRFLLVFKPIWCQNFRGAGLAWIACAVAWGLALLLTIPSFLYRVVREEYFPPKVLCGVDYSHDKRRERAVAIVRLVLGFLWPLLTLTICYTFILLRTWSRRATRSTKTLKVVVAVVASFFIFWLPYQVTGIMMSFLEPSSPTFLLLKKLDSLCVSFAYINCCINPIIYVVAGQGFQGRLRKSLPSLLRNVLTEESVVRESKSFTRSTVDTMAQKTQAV

C3aR = target: T3, C3aR (Homo sapiens, UniProt Q16581); assay: GloSensor-based cAMP assay; assay type: cell-based; details: Figure 7A; only at moderately high concentration (i.e., 1 μM)
T3 sequence (Q16581 1-482): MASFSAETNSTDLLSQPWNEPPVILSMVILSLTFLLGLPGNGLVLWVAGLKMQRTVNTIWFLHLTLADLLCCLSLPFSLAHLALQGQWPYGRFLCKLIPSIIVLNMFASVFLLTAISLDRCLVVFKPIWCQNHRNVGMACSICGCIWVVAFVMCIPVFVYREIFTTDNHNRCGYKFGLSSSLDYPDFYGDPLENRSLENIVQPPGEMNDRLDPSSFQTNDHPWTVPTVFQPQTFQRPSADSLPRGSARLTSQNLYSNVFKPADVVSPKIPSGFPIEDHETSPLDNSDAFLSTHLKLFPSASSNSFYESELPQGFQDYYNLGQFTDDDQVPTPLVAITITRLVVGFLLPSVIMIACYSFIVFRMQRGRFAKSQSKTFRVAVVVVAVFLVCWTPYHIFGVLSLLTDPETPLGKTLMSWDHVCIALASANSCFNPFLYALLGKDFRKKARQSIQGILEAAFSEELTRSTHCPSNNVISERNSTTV

mC5aR1 [4] = target: T4, mC5aR1 (Mus musculus, UniProt P30993); assay: NanoBiT βarr1/2 recruitment and endosomal trafficking, mC5aR1; assay type: cell-based; details: Figures 1I-1P, C5a^pep compared with hC5aR1
T4 sequence (P30993 1-351): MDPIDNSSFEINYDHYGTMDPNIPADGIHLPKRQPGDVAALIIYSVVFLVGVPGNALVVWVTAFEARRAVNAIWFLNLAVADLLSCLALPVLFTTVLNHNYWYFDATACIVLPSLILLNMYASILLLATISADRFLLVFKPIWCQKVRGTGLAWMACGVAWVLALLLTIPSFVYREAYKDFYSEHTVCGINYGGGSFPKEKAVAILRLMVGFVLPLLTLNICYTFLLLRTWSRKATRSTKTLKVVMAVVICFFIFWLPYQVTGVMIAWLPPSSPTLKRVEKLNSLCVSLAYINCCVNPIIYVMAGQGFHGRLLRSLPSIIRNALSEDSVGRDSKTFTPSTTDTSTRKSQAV
Outline: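 HEK-293 cells, PEI transfection (DNA:PEI 1:3). Recruitment used 1 μg mC5aR1-SmBiT (C-terminal) with 3.5 μg LgBiT-βarr1/2 (N-terminal). Trafficking used N-SmBiT-βarr1/2 with N-LgBiT-FYVE. After 16-18 h, cells went into HBSS, 0.01% BSA, 5 mM HEPES pH 7.4, 10 μM coelenterazine at 0.1 million/100 μL. Incubation 90 min 37 °C, then 30 min RT. Three basal luminescence reads, then serially diluted ligand.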

mC5aR1 [5] = target: T4, mC5aR1; assay: GloSensor-based cAMP assay; assay type: cell-based

EP141, pentadecameric peptide derived from and modified based on the carboxyl terminus of C3a
Emax of βarr1/2 recruitment to C3aR (NanoBiT), relative to C3a [1]: 55 to 65 % of C3a

C3a: complement anaphylatoxin, 77 amino acids, four-helix bundle; natural agonist of C3aR
transducer-coupling response at C5aR1 (C5aR1): did not exhibit any measurable transducer-coupling response

human complement anaphylatoxin C3a (from UniProt P01024 672-748) (ligand)
EC50 of βarr1/2 recruitment to C3aR (NanoBiT) [1]: 10 to 20 nM

B1: human complement anaphylatoxin C5a (ligand, UniProt P01031 678-751, looked up)
chain: TLQKKIEEIAAKYKHSVVKKCCYDGACVNNDETCEQRAARISLGPRCIKAFTECCVVASQLRANISHKDMQLGR
binding result [2]: binds | binding result [3]: binds

B2: C5a: complement anaphylatoxin, 74 amino acids, four-helix bundle; natural agonist of C5aR1 (protein)
chain: TLQKKIEEIAAKYKHSVVKKCCYDGACVNNDETCEQRAARISLGPRCIKAFTECCVVASQLRANISHKDMQLGR
modifications: left off: Trx, N-terminal, cleaved | His6, N-terminal, cleaved
cross-reactivity with C3aR in G-protein-coupling assay (C3aR): some cross-reactivity | agonism, βarr recruitment and endosomal trafficking (mC5aR1 [4]): full agonism | potency at mC5aR1 compared with hC5aR1, cAMP response (mC5aR1 [5]; Figures 1G and 1H): slightly lower potency | agonism, G-protein-mediated cAMP response (mC5aR1 [5]; Figures 1G and 1H, mC5aR1): full agonists | difference between human and mouse C5aR1, G-protein coupling (mC5aR1 [5]; human vs mouse C5aR1): only a small difference
